Results from ChEMBL document CHEMBL2057168, “(1aR,5aR)1a,3,5,5a-Tetrahydro-1H-2,3-diaza-cyclopropa[a]pentalene-4-carboxylic acid (MK-1903): a potent GPR109a agonist that lowers free fatty acids in humans” (J Med Chem, 2012).
Activity calls are given as the source filed them. The calls are words filed in the database; no cut-off is given here.

Columns and labels:
[1] = Volume of distribution in Sprague-Dawley rat at 2 mg/kg, iv; format: ADME, organism-based; set-up: dose 2 mg/kg, route intravenous; conditions: in vivo
Summary of the method: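 Male Sprague–Dawley rats dosed iv at 2 mg/kg in 80% PEG400/20% phosphate buffered saline. Jugular vein blood was serially sampled over 24 h, and plasma was prepared from sodium heparin blood. Plasma was analysed by HPLC/MS/MS (LLOQ 1 ng/mL, ULOQ 2000 ng/mL).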

[2] = Cmin in human at 100 mg, po BID administered on day 1 followed by 2-day wash out period after which dosing continued up to day 11 measured on day 4 at 12 hrs; format: ADME, organism-based; conditions: in vivo, read-out: Cmin
Summary of the method: (§1)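 Healthy male volunteers took part in a double-blind, randomized, placebo-controlled dose-escalation study, with cohorts of 8 (6 on drug, 2 on placebo). Each subject got an oral dose on day 1, then a 2-day washout, then dosing on days 4–11. The 200 mg qd group was titrated over days 1–4. Venous plasma was sampled predose and 0.5–12 h postdose on days 1, 4 and 11, and predose on days 5–10 for troughs.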

[3] = Cmin in human at 50 mg, po BID administered on day 1 followed by 2-day wash out period after which dosing continued up to day 11 measured on day 11 at 12 hrs; format: ADME, organism-based; conditions: in vivo, read-out: Cmin; summary of the method: as §1
Homo sapiens [4] = test: Antidyslipedic activity in human assessed as decrease in free fatty acid level at 50 to 200 mg, po administered as a single dose measured up to 8 hrs relative to placebo control; format: functional, organism-based
Homo sapiens [5] = test: Toxicity in dyslipedimc patient assessed as flushing at 150 mg administered TID during four week study; format: organism-based; conditions: in vivo
[6] = Cmax in human at 175 mg, po QID administered on day 1 followed by 2-days wash out period after which dosing continued up to day 11 measured on day 1; format: ADME, organism-based; set-up: dose 175 mg, route oral; conditions: in vivo; summary of the method: as §1
[7] = Apparent half life in human at 50 mg, po BID administered on day 1 followed by 2-day wash out period after which dosing continued up to day 11 measured on day 11; format: ADME, organism-based; conditions: in vivo, read-out: t1/2(app) (converted)
Summary of the method: (§2)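 Double-blind, placebo-controlled, randomized dose-escalation study in healthy male volunteers, six cohorts of eight (six active, two placebo). Oral dose on day 1, two-day washout, then dosing days 4–11; the 200 mg qd cohort was titrated over days 1–4. Venous blood taken predose and at 0.5–12 h on days 1, 4 and 11; plasma drug measured. τ 12 h (bid), 24 h (qd), 8 h (tid), 6 h (qid).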

[8] = AUC (0 to 12 hrs) in human at 50 mg, po BID administered on day 1 followed by 2-day wash out period after which dosing continued up to day 11 measured on day 4; format: ADME, organism-based; set-up: time < 12 hr, dose 50 mg, route oral; conditions: plasma; summary of the method: as §2
[9] = Tmax in human at 150 mg, po TID administered on day 1 followed by 2-days wash out period after which dosing continued up to day 11 measured on day 4; format: ADME, organism-based; conditions: in vivo
Summary of the method: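 Double-blind, placebo-controlled, randomized multiple oral dose study in healthy male volunteers (cohorts of eight; six active, two placebo). Dose given on day 1, then a two-day washout, then dosing days 4–11; for the QD arm, subjects were titrated over days 1–4. Venous plasma sampled predose and 0.5, 1, 1.5, 2, 4, 6, 8, 10, 12 h postdose on days 1, 4 and 11. Tmax reported as median (min–max).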

[10] = AUC (0 to 12 hrs) in human at 100 mg, po BID administered on day 1 followed by 2-day wash out period after which dosing continued up to day 11 measured on day 4; format: ADME, organism-based; set-up: time < 12 hr, dose 100 mg, route oral; conditions: plasma; summary of the method: as §2

O=C(O)c1n[nH]c2c1C[C@H]1C[C@@H]21
Vd [1]: 0.53 L/kg | concentration at 12 h [2]: 0.083 nM | concentration at 12 h [3]: 0.045 nM | Activity (Homo sapiens [4]): Active | Activity (Homo sapiens [5]): Non-toxic | Cmax [6]: 52.6 nM | half-life [7]: 1.9 h | AUC at 12 h [8]: 0.0261 µM·h | Tmax [9]: 0.5 h | AUC at 12 h [10]: 0.0657 µM·h
